The record followed here is ChEMBL document CHEMBL5370545 (Eur J Med Chem, 2023).

A word on the IC50: it is the concentration at which inhibition is half-maximal. As usually defined, the Kd is the constant that tells how readily two partners part at equilibrium. A higher Kd goes with a looser complex.

One data set relates to C32. Kind of data set: Cytotoxicity against human C32 cells expressing heterozygous BRAF V600E mutant assessed as cell growth measured after 7 days of treatment by crystal violet assay. It is filed as functional, cell-based. The note with it: C32, 168 h. The method in brief:
(§1)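 Cells seeded in 12-well plates: 8505C at 3 × 10^3, C32 at 10^4, HT29 at 5 × 10^3. Treated 24 h later with a dose series or DMSO vehicle for 7 days. Fixed in 4% PFA and stained with 0.1% crystal violet in 20% methanol. Destained with 10% acetic acid and read at 590 nm. Normalised to vehicle; mean ± SEM of three independent experiments.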

Another data set relates to HT-29. The experiment in a line: Cytotoxicity against human HT-29 cells expressing heterozygous BRAF V600E mutant assessed as cell growth measured after 7 days of treatment by crystal violet assay. Format: functional, cell-based. The note with it: HT-29, 168 h. The essentials: as §1
A further data set concerns 8505C. The experiment in a line: Cytotoxicity against human 8505C cells expressing homozygous BRAF V600E mutant assessed as cell growth measured after 7 days of treatment by crystal violet assay. As to conditions: 168 h; call rule not given here. It is filed as functional, cell-based. The method in brief: as §1
Data set [1] can be described thus: Cytotoxicity against human cells expressing heterozygous BRAF V600E mutant assessed as cell growth measured after 7 days of treatment by crystal violet assay. As to conditions: 168 h.
The test system of data set [2] is Serine/threonine-protein kinase B-raf (Homo sapiens), P15056 [V600E]. Kind of data set: Displacement of Vemurafenib from BRAF V600E mutant in human WM278 cells assessed as increase in cyno-fluorescence measured after 90 mins by flow cytometry based displacement assay. Format: cell-based. The essentials: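 Without washing, the Cy5 probe was added at 0, 0.05, 0.2, 1 and 2 µM for 90 min more. Cells were washed three times with medium (15 min each), imaged live, detached, and cell-associated Cy5 fluorescence was quantified by flow cytometry.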
Sequence of Serine/threonine-protein kinase B-raf (Homo sapiens), P15056 [V600E] (P15056 whole entry V600E): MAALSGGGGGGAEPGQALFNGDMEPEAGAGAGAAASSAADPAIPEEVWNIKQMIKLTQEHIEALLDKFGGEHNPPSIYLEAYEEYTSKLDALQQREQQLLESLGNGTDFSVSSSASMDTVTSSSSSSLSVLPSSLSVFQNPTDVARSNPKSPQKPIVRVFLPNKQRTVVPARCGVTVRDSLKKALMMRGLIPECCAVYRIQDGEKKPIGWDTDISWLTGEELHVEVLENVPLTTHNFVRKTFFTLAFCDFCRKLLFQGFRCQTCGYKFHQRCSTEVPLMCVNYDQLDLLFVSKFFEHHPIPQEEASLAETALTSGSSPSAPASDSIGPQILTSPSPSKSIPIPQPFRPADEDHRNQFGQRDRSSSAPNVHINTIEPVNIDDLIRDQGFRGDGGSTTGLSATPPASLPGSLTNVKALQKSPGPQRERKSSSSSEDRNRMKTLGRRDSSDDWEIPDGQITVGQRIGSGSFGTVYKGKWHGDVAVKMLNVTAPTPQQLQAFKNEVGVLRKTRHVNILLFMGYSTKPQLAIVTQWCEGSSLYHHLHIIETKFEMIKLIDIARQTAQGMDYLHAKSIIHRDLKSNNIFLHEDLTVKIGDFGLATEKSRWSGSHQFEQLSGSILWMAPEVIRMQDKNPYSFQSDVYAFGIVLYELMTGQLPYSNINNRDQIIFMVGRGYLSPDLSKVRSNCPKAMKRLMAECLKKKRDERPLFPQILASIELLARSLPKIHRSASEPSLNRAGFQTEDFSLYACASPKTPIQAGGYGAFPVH

Data set [3] can be described thus: Chemical stability of compound in cell culture medium at 100 uM at acidic pH measured for 2 to 48 hrs by reverse phase HPLC chromatographic analysis. Format: physicochemical. As to conditions: time 2-48 hrs. The method in brief:
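Incubated at 100 µM, 37 °C, in phenol red-free DMEM High Glucose at pH 5, 7.4 or 8 for up to 48 h (2–48 h). Aliquots taken at each time point and analysed by RP-HPLC with a 35 min 0.1% TFA water/acetonitrile gradient. Chromatographic profile and 640/330 nm peak-area ratio followed.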

Data set [4] can be described thus: Drug uptake in human Hela cells assessed as fluorescent signal at 0.5 uM measured after 48 hrs by fluorescence microscopy. It is filed as ADME, cell-based. The method in brief: (§2)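 A375 and HeLa cells seeded at 3 × 10^4 and treated 24 h later with 0.5 µM compound or DMSO vehicle for 48 h. Washed with PBS, fixed in 4% formaldehyde for 10 min at room temperature, and stained with DAPI and phalloidin. Cy5 signal imaged by inverted fluorescence microscopy.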

Data set [5] can be described thus: Stability of compound in foetal bovine serum at 100 uM measured for 2 to 48 hrs by reverse phase HPLC chromatographic analysis. It is filed as ADME, cell-free, Bos taurus. As to conditions: cattle, time 2-48 hrs. The essentials: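 Held at 100 µM in foetal bovine serum at 37 °C for up to 48 h (2–48 h). Each aliquot diluted 1:10 in pH 7.4 culture medium before RP-HPLC with a 35 min 0.1% TFA water/acetonitrile gradient. Chromatographic profile monitored.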

A short description of data set [6]: Drug uptake in human A-375 cells harboring BRAF V600E mutant assessed as fluorescent signal at cytoplasm at 0.5 uM measured after 48 hrs by fluorescence microscopy. Format: ADME, cell-based. As to conditions: a-375, 48 h. The essentials: as §2
Data set [7] has as its target Serine/threonine-protein kinase B-raf (Homo sapiens, UniProt P15056, V600E). Kind of data set: biochemical.

Sequence of Serine/threonine-protein kinase B-raf (P15056 2-766 V600E limits assumed): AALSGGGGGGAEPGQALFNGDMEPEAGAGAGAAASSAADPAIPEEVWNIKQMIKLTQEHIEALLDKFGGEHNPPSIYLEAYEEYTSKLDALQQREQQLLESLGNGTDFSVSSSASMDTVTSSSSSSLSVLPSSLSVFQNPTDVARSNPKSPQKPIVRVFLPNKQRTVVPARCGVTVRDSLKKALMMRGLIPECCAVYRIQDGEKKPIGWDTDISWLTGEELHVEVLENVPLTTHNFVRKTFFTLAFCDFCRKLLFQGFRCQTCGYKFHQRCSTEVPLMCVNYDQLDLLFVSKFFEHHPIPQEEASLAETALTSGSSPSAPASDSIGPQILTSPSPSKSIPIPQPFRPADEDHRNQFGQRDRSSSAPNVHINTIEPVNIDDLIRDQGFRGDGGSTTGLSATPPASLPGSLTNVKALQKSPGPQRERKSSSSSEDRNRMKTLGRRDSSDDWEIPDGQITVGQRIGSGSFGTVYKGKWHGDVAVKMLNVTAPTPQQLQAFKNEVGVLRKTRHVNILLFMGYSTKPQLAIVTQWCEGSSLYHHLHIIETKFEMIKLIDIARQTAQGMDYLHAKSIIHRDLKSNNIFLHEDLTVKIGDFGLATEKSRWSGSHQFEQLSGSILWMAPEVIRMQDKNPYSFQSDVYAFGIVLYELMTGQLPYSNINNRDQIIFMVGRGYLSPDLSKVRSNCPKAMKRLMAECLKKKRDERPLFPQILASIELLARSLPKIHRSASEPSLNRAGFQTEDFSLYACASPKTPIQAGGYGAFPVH

Take `CCCS(=O)(=O)Nc1ccc(F)c(C(=O)c2c[nH]c3ncc(-c4ccc(N)cc4)cc23)c1F`: the IC50 worked out at 12 nM in the data set with C32, 27 nM with HT-29, 620 nM with 8505C and 15 nM in data set [1].

For `CCCS(=O)(=O)Nc1ccc(F)c(C(=O)c2c[nH]c3ncc(-c4ccc(Cl)cc4)cc23)c1F` [VEMURAFENIB], the IC50 in the data set with C32 came out at 84 nM; with HT-29, 49 nM; with 8505C, 2940 nM; in [1], 150 nM.

As to `CCCS(=O)(=O)Nc1ccc(F)c(C(=O)c2c[nH]c3ncc(-c4ccc(NC(=O)COCCOCCNC(=O)CCCCC[N+]5=C(/C=C/C=C/C=C6\N(C)c7ccccc7C6(C)C)C(C)(C)c6ccccc65)cc4)cc23)c1F.O=C([O-])C(F)(F)F`, in data set [2], the Activity result is “Dose-Dependent Effect”. For the same compound, the figures for the Stability result in data set [3] and in [5] were “Unstable” and “Stable”, respectively. Moreover, the IC50 in the data set on C32 was determined as 630 nM; with HT-29, 340 nM; in the data set with 8505C, 2500 nM; in data set [1] it was 570 nM. Also, the Drug uptake entry in data set [4] is recorded as “Not Active”; in data set [6], “Active”. The compound also yielded a Kd in [7] of 13 nM.
